Results from ChEMBL document CHEMBL5647693, “Molecular basis underlying resistance to Mps1/TTK inhibitors” (Oncogene, 2016).
pIC50: −log10 of the molar value. Active and inactive are the calls of the source. The rule behind the calls is not given here.

Columns and labels:
DLD-1 [1] = experiment: cells; type: functional, cell-based; settings: Homo sapiens, DLD-1, 120 h
HCT-116 [2] = experiment: cells; type: functional, cell-based; settings: Homo sapiens, HCT-116, 120 h
U2OS [3] = experiment: cells; type: functional, cell-based; settings: Homo sapiens, 120 h
HeLa [4] = experiment: Induction of mitotic arrest in human HeLa cells expressing histone H2B-YFP assessed as initiating anaphase at 50 to 100 nM incubated for 16 hrs and measured within 15 min after nuclear envelope breakdown by time-lapse microscopy relative to control; type: functional; settings: dose 50-100 nM, time 975 min, 16.25 h
How it was run: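 Live imaging of HeLa H2B-YFP cells in L-15 medium at 37 °C after DMSO or 50/100 nM Cpd-5, no nocodazole. Time from nuclear envelope breakdown to anaphase onset recorded for 50 cells per condition; cumulative anaphase-onset percentage and mean mitotic duration.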

HeLa [5] = experiment: Induction of mitotic arrest in human HeLa cells expressing histone H2B-YFP assessed as chromosome misalignment at 50 to 100 nM incubated for 16 hrs by time-lapse microscopy relative to control; type: functional; settings: dose 50-100 nM
How it was run: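 HeLa H2B-YFP cells imaged live at 37 °C in L-15 after DMSO or 50/100 nM Cpd-5. Anaphases scored for missegregation as mild (up to 3 chromosomes) or severe (>3 chromosomes), 50 cells per condition.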

HeLa [6] = experiment: Induction of mitotic arrest in human HeLa cells assessed as depletion in KNL1 phosphorylation at 50 to 100 nM by immunostaining method; type: functional, cell-based; settings: dose 50-100 nM
How it was run: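 HeLa cells given DMSO, 50 or 100 nM Cpd-5, immunostained for phospho-KNL1 (MELT13/17) and CREST, DNA with DAPI. Kinetochore ph-KNL1/CREST fluorescence intensity ratios from 200 kinetochores per condition.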

HCT-116 [7] = experiment: Inhibition of colony formation in human HCT-116 cells harboring wild-type Mps1 assessed as cell survival at 60 nM incubated for 14 days by crystal violet staining based colony formation assay; type: functional; settings: time 14.0 day
How it was run: (§1)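 About 500–600 cells per 6-well plated on day 0, Cpd-5 added day 1 at 60 nM, colonies grown to day 14. Fixed 10 min in 96% methanol, stained with 0.1% crystal violet, scanned and analysed. Parental and drug-selected clones tested side by side.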

HeLa [8] = experiment: Inhibition of colony formation in human HeLa cells harboring wild-type Mps1 assessed as cell survival at 60 nM incubated for 14 days by crystal violet staining based colony formation assay; type: functional; settings: time 14.0 day
How it was run: as §1

HeLa [9] = experiment: Inhibition of colony formation in human HeLa cells harboring Mps1 I598F mutant assessed as cell survival at 60 nM incubated for 14 days by crystal violet staining based colony formation assay; type: functional; settings: time 14.0 day
How it was run: as §1

HCT-116 [10] = experiment: Inhibition of colony formation in human HCT-116 cells harboring Mps1 531M mutant assessed as cell survival at 60 nM incubated for 14 days by crystal violet staining based colony formation assay; type: functional; settings: time 14.0 day
How it was run: as §1

HCT-116 [11] = experiment: Inhibition of colony formation in human HCT-116 cells harboring Mps1 C604Y-A mutant assessed as cell survival at 60 nM incubated for 14 days by crystal violet staining based colony formation assay; type: functional; settings: time 14.0 day
How it was run: as §1

HCT-116 [12] = experiment: Inhibition of colony formation in human HCT-116 cells harboring Mps1 C604Y-B mutant assessed as cell survival at 60 nM incubated for 14 days by crystal violet staining based colony formation assay; type: functional; settings: time 14.0 day
How it was run: as §1

DLD-1 [13] = experiment: Inhibition of colony formation in human DLD-1 cells harboring Mps1 S611R mutant assessed as cell survival at 60 nM incubated for 14 days by crystal violet staining based colony formation assay; type: functional; settings: time 14.0 day
How it was run: as §1

HCT-116 [14] = experiment: Inhibition of colony formation in human HCT-116 cells harboring Mps1 C604Y-B mutant assessed as cell survival incubated for 5 days crystal violet staining based colony formation assay; type: functional; settings: HCT-116, 120 h
How it was run: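 Cells (~1500 per well, 96-well format) seeded day 0; inhibitor added day 1 over a range of concentrations; on day 6 fixed 10 min in 96% methanol, stained with 0.1% crystal violet, washed, scanned and quantified. Grown in DMEM with 6% FCS, penicillin-streptomycin, 2 mM L-glutamine. Survival relative to untreated; IC50 from curve fit, average of three independent experiments.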

HCT-116 [15] = experiment: Antiproliferative activity against human HCT-116 cells harboring Mps1 531M mutant assessed as change in Mps1 expression level by Western blot analysis; type: functional, cell-based
How it was run: (§2)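 Lysis in Tris/HCl pH 7.5 with 150 mM NaCl, 1% Triton X-100, DTT, EDTA, phosphatase and protease inhibitors. SDS-PAGE, transfer to nitrocellulose, block in 4% BSA 0.5 h at room temperature, primary antibody (Mps1-NT) overnight at 4 °C, secondary 1:2000 for 1 h, ECL chemiluminescence detection.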

HCT-116 [16] = experiment: Antiproliferative activity against human HCT-116 cells harboring Mps1 C604Y-A mutant assessed as change in Mps1 expression level by Western blot analysis; type: functional, cell-based
How it was run: as §2

HCT-116 [17] = experiment: Antiproliferative activity against human HCT-116 cells harboring Mps1 C604Y-B mutant assessed as change in Mps1 expression level by Western blot analysis; type: functional, cell-based
How it was run: as §2

HeLa [18] = experiment: Antiproliferative activity against human HeLa cells harboring Mps1 I598F mutant assessed as change in Mps1 expression level by Western blot analysis; type: functional, cell-based
How it was run: as §2

DLD-1 [19] = experiment: Antiproliferative activity against human DLD-1 cells harboring Mps1 S611R mutant assessed as change in Mps1 expression level by Western blot analysis; type: functional, cell-based
How it was run: as §2

HCT-116 [20] = experiment: Induction of mitotic arrest in human HCT-116 cells assessed as decrease in mitotic index at 30 nM incubated for 16 hrs; type: functional; design: scale not given: the % may be the effect or the level left
How it was run: (§3)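 About 10 000 cells per 96-well plated on day 0. On day 1, nocodazole (200 ng/ml) plus Cpd-5 at various concentrations added for 16 h. Fixed in 5% formaldehyde, stained for phospho-histone H3-Ser10 and DAPI, up to nine images per well (~3000 cells). Mitotic index = pH3S10-positive/DAPI-positive cells, normalized; three independent experiments.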

DLD-1 [21] = experiment: Induction of mitotic arrest in human DLD-1 cells assessed as decrease in mitotic index at 30 nM incubated for 16 hrs; type: functional; design: scale not given: the % may be the effect or the level left
How it was run: as §3

DLD-1 [22] = experiment: Induction of mitotic arrest in human DLD-1 cells harboring Mps1 S611R mutant assessed as mitotic index at 200 to 400 nM incubated for 16 hrs in the presence of nocodazole; type: functional, cell-based; settings: dose 200-400 nM
How it was run: as §3

HCT-116 [23] = experiment: Induction of mitotic arrest in human HCT-116 cells harboring Mps1 I531M mutant assessed as mitotic index at 200 to 400 nM incubated for 16 hrs in the presence of nocodazole; type: functional, cell-based; settings: dose 200-400 nM
How it was run: as §3

HCT-116 [24] = experiment: Induction of mitotic arrest in human HCT-116 cells harboring Mps1 C604Y mutant assessed as mitotic index at 200 to 400 nM incubated for 16 hrs in the presence of nocodazole; type: functional, cell-based; settings: dose 200-400 nM
How it was run: as §3

Homo sapiens [25] = species on record: Homo sapiens; experiment: Inhibition of recombinant Mps1 531M mutant (unknown origin) assessed as KNL1 phosphorylation level incubated for 10 min by Western blot analysis
Homo sapiens [26] = species on record: Homo sapiens; experiment: Inhibition of recombinant Mps1 I598F mutant (unknown origin) assessed as KNL1 phosphorylation level incubated for 10 min by Western blot analysis
Homo sapiens [27] = species on record: Homo sapiens; experiment: Inhibition of recombinant Mps1 C604Y mutant (unknown origin) assessed as KNL1 phosphorylation level incubated for 10 min by Western blot analysis
Homo sapiens [28] = species on record: Homo sapiens; experiment: Inhibition of recombinant Mps1 S611R mutant (unknown origin) assessed as KNL1 phosphorylation level incubated for 10 min by Western blot analysis
U2OS [29] = experiment: Inhibition of colony formation in human U2OS cells harboring wild-type LAP-Mps1 assessed as cell survival incubated for 5 days by crystal violet staining based colony formation assay; type: functional; settings: 120 h
How it was run: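 Cells seeded at ~1500 per 96-well on day 0; inhibitor added on day 1 over a concentration range. On day 6, fixed 10 min in 96% methanol, stained with 0.1% crystal violet, scanned and quantified. Survival relative to untreated; IC50 from dose–response curves; mean of three independent experiments. Culture in DMEM with 6% FCS.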

U2OS [30] = experiment: Induction of mitotic arrest in human U2OS cells harboring LAP-Mps1 531M mutant assessed as maintain in checkpoint-dependent arrest at 100 nM incubated for 16 hrs in the presence of nocodazole; type: functional, cell-based
How it was run: as §3

U2OS [31] = experiment: Induction of mitotic arrest in human U2OS cells harboring LAP-Mps1 I598F mutant assessed as maintain in checkpoint-dependent arrest at 100 nM incubated for 16 hrs in the presence of nocodazole; type: functional, cell-based
How it was run: as §3

U2OS [32] = experiment: Induction of mitotic arrest in human U2OS cells harboring LAP-Mps1 C604Y mutant assessed as maintain in checkpoint-dependent arrest at 100 nM incubated for 16 hrs in the presence of nocodazole; type: functional, cell-based
How it was run: as §3

U2OS [33] = experiment: Induction of mitotic arrest in human U2OS cells harboring LAP-Mps1 S611R mutant assessed as maintain in checkpoint-dependent arrest at 100 nM incubated for 16 hrs in the presence of nocodazole; type: functional, cell-based
How it was run: as §3

HeLa [34] = experiment: Inhibition of colony formation in human HeLa cells harboring Mps1 C604Y mutant at 80 nM incubated for 14 days in the presence of oligonucleotide by crystal violet staining based colony formation assay; type: functional, cell-based; settings: time 14.0 day
How it was run: (§4)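 HeLa (1 × 10^6) transfected with mock, a 100-bp repair oligonucleotide alone, or oligonucleotide plus pX330 Cas9/Mps1-targeting gRNA. Selected with 80 nM Cpd-5 for 14 days in 10-cm plates, then stained with crystal violet.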

HeLa [35] = experiment: Inhibition of colony formation in human HeLa cells harboring Mps1 C604Y mutant at 80 nM incubated for 14 days in the presence of oligonucleotide and Cas9/gRNA by crystal violet staining based colony formation assay; type: functional, cell-based; settings: time 14.0 day
How it was run: as §4

HeLa [36] = experiment: Induction of mitotic arrest in human HeLa cells harboring Mps1 C604F mutant assessed as initiating anaphase at 200 nM and measured after nuclear envelope breakdown; type: functional, cell-based
HeLa [37] = experiment: cells; type: functional, cell-based; settings: Homo sapiens, 120 h
HeLa [38] = experiment: Induction of mitotic arrest in human HeLa cells harboring Mps1 C604Y mutant assessed as initiating anaphase at 200 nM and measured after nuclear envelope breakdown; type: functional, cell-based
HeLa [39] = experiment: Induction of mitotic arrest in human HeLa cells harboring Mps1-C604F mutant assessed as decrease in average mitotic time with mis seggregation at 200 nM relative to control; type: functional; design: scale not given: the % may be the effect or the level left
HeLa [40] = experiment: Induction of mitotic arrest in human HeLa cells harboring Mps1-C604F mutant assessed as decrease in average mitotic time with most mild seggregation errors at 200 nM; type: functional, cell-based
HeLa [41] = experiment: Induction of mitotic arrest in human HeLa cells harboring Mps1-C604F mutant assessed as […] in average mitotic time with severe seggregation at 400 nM relative to control; type: functional
HeLa [42] = experiment: Induction of mitotic arrest in human HeLa cells assessed as decrease in average mitotic time with severe seggregation errors at 100 nM relative to control; design: scale not given: the % may be the effect or the level left

SMILES: CCc1cccc(CC)c1NC(=O)c1nn(C)c2c1CCc1cnc(Nc3ccc(N4CCN(C)CC4)cc3OC)nc1-2
- pIC50 (DLD-1 [1]): 7.61
- pIC50 (HCT-116 [2]): 7.70
- pIC50 (U2OS [3]): 7.69
- Activity (HeLa [4]): 100%
- Activity (HeLa [5]): 100%
- Activity (HeLa [6]): Active
- inhibition (HCT-116 [7]): inactive
- inhibition (HeLa [8]): inactive
- inhibition (HeLa [9]): Active
- inhibition (HCT-116 [10]): Active
- inhibition (HCT-116 [11]): Active
- inhibition (HCT-116 [12]): Active
- inhibition (DLD-1 [13]): Active
- pIC50 (HCT-116 [14]): 6.51
- Activity (HCT-116 [15]): inactive
- Activity (HCT-116 [16]): inactive
- Activity (HCT-116 [17]): inactive
- Activity (HeLa [18]): inactive
- Activity (DLD-1 [19]): inactive
- Activity (HCT-116 [20]): 60%
- Activity (DLD-1 [21]): 70%
- Activity (DLD-1 [22]): Active
- Activity (HCT-116 [23]): Active
- Activity (HCT-116 [24]): Active
- inhibition (Homo sapiens [25]): Active
- inhibition (Homo sapiens [26]): Active
- inhibition (Homo sapiens [27]): Active
- inhibition (Homo sapiens [28]): Active
- pIC50 (U2OS [29]): 7.48
- Activity (U2OS [30]): Active
- Activity (U2OS [31]): Active
- Activity (U2OS [32]): Active
- Activity (U2OS [33]): Active
- Activity (HeLa [34]): Active
- Activity (HeLa [35]): Active
- Activity (HeLa [36]): inactive
- pIC50 (HeLa [37]): 6.60
- Activity (HeLa [38]): inactive
- Activity (HeLa [39]): 70%
- Activity (HeLa [40]): Active
- Activity (HeLa [41]): 100%
- Activity (HeLa [42]): 100%
